Screens: PubChem BioAssay, several laboratories
TNAP inh no acc: human TNAP enzyme inhibitors, primary screen, biochemical, luminescent, no phosphate acceptor, uHTS; purified TNAP, CDP-star luminescence, 30 min; hit rate 0.26% among 200,000; AID 1012, 2008; inhibition, % at 20 µM; Alkaline phosphatase, tissue-nonspecific isozyme (Homo sapiens), P05186;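 active = tissue-nonspecific alkaline phosphatase inhibition above about 50% at 20 µM in the single-dose screen, limit read from the data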;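 note: 0% = DMSO negative control and 100% = EDTA positive control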
TNAP act hiacc: TNAP activators at high phosphate acceptor level, primary screen, biochemical, luminescence, uHTS. Alkaline phosphatase, tissue-nonspecific isozyme (Homo sapiens), P05186. purified TNAP, CDP-star luminescence, 1 M DEA, 30 min; stronger effect = higher value; 0 = EDTA background, 1 = DMSO-only activity. activation factor at 20 µM. 200,000 tested, under 10 active;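 active = activation factor at least 2 at 20 µM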
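Control set: EDTA negative control, DMSO positive control / Assay system: human TNAP / Quantity: TNAP 1/800 final / Evaluation: TNAP activation factor scaled between EDTA and DMSO control wells / Measured by: luminescent substrate turnover signal / Compound dosing: one dose, 20 µM / Times: 30 min enzyme reaction at room temperature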
HMGR II inh: inhibitors of E. faecalis class II HMGR, primary screen, biochemical, Enterococcus faecalis; HMG-CoA reductase (Enterococcus faecalis, mvaE); purified E. faecalis HMGR, NADPH absorbance 340 nm kinetic; inhibition, % at 10 µM; hit rate 0.41% among 190,000;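 active = inhibition above a set limit, the median over all tested compounds plus 3 SD, cut at about 9.5% in these data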;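 note: enzyme runs in reverse so mevalonate oxidation gives rising NADPH absorbance; 0% = complete reaction with DMSO and 100% = background rate lacking mevalonate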
Furin inhibitor: human furin inhibitors, primary screen, biochemical, fluorescence intensity | P09958 | purified furin, fluorogenic substrate cleavage | AID 463115, 2010 | inhibition, % at 20 µM or 30 µM | hit rate 0.061% among 220,000; in the data active = inhibition above about 25%
Target sequence (P09958 108-714 limits assumed): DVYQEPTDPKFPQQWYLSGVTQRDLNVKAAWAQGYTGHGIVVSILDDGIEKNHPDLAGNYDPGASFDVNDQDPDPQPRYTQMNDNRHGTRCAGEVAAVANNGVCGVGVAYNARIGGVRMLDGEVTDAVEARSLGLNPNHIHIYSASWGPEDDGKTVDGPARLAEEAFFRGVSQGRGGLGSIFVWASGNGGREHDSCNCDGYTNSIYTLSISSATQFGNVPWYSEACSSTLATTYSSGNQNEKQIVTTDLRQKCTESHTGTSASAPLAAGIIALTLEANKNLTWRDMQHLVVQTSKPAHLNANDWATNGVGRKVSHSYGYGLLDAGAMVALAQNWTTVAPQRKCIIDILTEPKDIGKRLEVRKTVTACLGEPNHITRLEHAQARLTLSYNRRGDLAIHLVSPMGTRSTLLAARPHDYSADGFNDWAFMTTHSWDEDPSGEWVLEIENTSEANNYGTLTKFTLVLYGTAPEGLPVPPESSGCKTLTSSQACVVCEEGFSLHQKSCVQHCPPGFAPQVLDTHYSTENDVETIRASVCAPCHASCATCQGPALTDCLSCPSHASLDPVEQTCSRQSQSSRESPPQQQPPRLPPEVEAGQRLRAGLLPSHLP
TNAP inh hi DEA: human TNAP enzyme inhibitors, primary screen, biochemical, luminescent, high phosphate acceptor level, uHTS; Alkaline phosphatase, tissue-nonspecific isozyme (Homo sapiens), P05186; purified TNAP, CDP-star luminescence, 1 M DEA; inhibition, % at 20 µM; hit rate 0.03% among 200,000; AID 1135, 2008;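 active = over 50% inhibition of tissue-nonspecific alkaline phosphatase at 20 µM in the single-dose screen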;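 note: plate controls were DMSO wells for no effect and EDTA-quenched wells as full inhibition for full effect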
Pf gamet viab: late stage P. falciparum gametocyte viability inhibitors, primary screen, ATP luminescence, HTS | P. falciparum stage V gametocytes, 24 h | inhibition, % at 10.9 µM | hit rate 0.065% among 150,000 | AID 743093, 2013;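 active = inhibition above the mean plus 3 SD of compounds within the control limits, set per campaign, cut at about 38% in these data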;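 note: 0% = DMSO wells and 100% = medium only without gametocytes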
An asterisk follows results filed as active; . = not tested or not shown. Only some compounds are listed: those with a hit (about 0.68% of all), similar ones and a draw of the others.

SMILES	TNAP inh no acc	TNAP act hiacc	HMGR II inh	Furin inhibitor	TNAP inh hi DEA	Pf gamet viab
CC1=C(C(=O)Nc2ccccc2F)C(c2cccs2)NC(=S)N1 (centres undefined)	-6	1.1	-8	-4	-6	.
CCOc1ccc(/C=N/n2cc(-c3ccccc3)[nH]c2=S)cc1	-13	1	11*	-6	1	.
O=C(O)c1ccccc1CSc1nc2ccccc2n1Cc1ccccc1C(=O)O	-1	1	11*	-12	-2	.
Cc1cc(C(=O)N/N=C/c2c(C)nn(-c3ccccc3)c2C)n[nH]1	.	.	.	2	.	-5
CSc1ccc(CN2CCN(Cc3ccccc3)C(CCO)C2)cc1 (centres undefined)	-10	1.1	11*	-23	-9	-11
CC(C)N(C(=O)Cc1ccccc1[N+](=O)[O-])C(C)C	-11	1	0	-18	-4	-6
CCC1S/C(=N/C(=O)NC2CCCCC2)NC1=O (centres undefined)	-10	1	10*	-12	-3	.
Cn1cc(CN2CCCC(CO)(Cc3ccccc3)C2)cn1 (centres undefined)	-5	1	-4	-35	-3	-20
Cc1ccc(C2=NN(C(=O)CCCC(=O)O)C(c3ccc4c(c3)OCO4)C2)cc1 (centres undefined)	.	.	.	.	.	-22
O=C(O)c1ccc(N=c2oc3cc(O)ccc3cc2C(=O)NCc2ccccc2)cc1	5	0.9	0	-24	14	42*
CC1=N/C(=C/c2cc(Br)cc(Br)c2O)C(=O)O1	.	.	.	.	.	4
S=c1[nH]nc(-c2ccccn2)n1/N=C/c1ccc(Br)s1	7	1	-3	-9	5	2
Cc1cccc(NC(=O)CCCn2c(=S)[nH]c3ccccc3c2=O)c1	-5	1	0	-25	-2	-23
CCOC(=O)Nc1ccc2c(c1)Sc1ccccc1N2C(=O)CCN1CCOCC1	-10	1.1	1	-19	-6	3
COc1ccc(Cl)cc1NC(=O)CN(c1ccccc1)S(=O)(=O)N(C)C	-9	1.1	17*	-12	-7	-46
CCCCc1nn2c(N)c(/C=C3\C=Nc4ccccc43)c(=O)nc2s1	66*	0.9	1	-7	10	.
COc1ccc(O[C@H]2C=C[C@@H](c3ccccc3)O[C@@H]2COC(=O)CC/C(C)=N/OC[C@@H](O)[C@H]2O[C@@H]3OC(C)(C)O[C@@H]3[C@H]2O)cc1	-4	1	-8	-8	-2	.
COc1ccc(/C=N/NC(=O)c2cc(C(C)(C)C)[nH]n2)cc1COc1ccc(F)cc1F	-48	1	3	-14	-3	-23
O=C(c1cccs1)n1nc(-c2ccccc2)nc1NCc1ccco1	6	1	1	-9	-2	.
Cn1c(SCC(=O)NC(=O)NCc2ccco2)nnc1C(F)(F)F	-5	1	2	-6	-2	11
Cc1cc(SCC(=O)N/N=C/c2ccc(O)c(O)c2O)c(C)cc1Br	-48	0.9	4	-4	6	39*
CC[n+]1c(/C=C/c2c[nH]c3ccccc23)ccc2cc(C)ccc21	60*	0.4	1	11	61*	4
O=C1NC(=S)S/C1=C\c1ccc(SCc2ccco2)o1	8	0.8	13*	-2	18	.
Cc1cc(-c2ccc(Cl)s2)n[nH]1	55*	1.1	5	-14	-6	16
COc1ccc(NCc2nnc(SCCN3CCCCC3)n2-c2ccc(C)cc2)cc1	-3	1	17*	-16	0	-10
SMILES	TNAP inh no acc	TNAP act hiacc	HMGR II inh	Furin inhibitor	TNAP inh hi DEA	Pf gamet viab
CC(C)(C)C1=C(C#N)C(c2ccc3c(c2)OCO3)C(C#N)=C(N)O1 (centres undefined)	-12	1.1	11*	-18	-6	.
COc1ccc(NC(=O)NN(C(=O)c2ccccc2)C(C)(C)C)cc1	-7	1	-1	-11	2	.
Cc1cc2cccc(C)c2nc1SCC(=O)NNC(=O)c1ccco1	-154	1	14*	-23	-5	11
Cc1ccc(S(=O)(=O)N(C)c2ccc(C(=O)N3CCCCC3)cc2)cc1	-11	1.1	2	-24	-6	-39
CCCCOc1cccc(OCC(=O)Nc2nc3ccccc3[nH]2)c1	0	1	2	-10	0	-6
O=C(/C=C/c1ccccc1)NC1CCS(=O)(=O)C1 (centres undefined)	-15	1	-5	-15	-2	63*
c1ccc(CCNc2ccccc2)cc1	-7	1	.	.	-2	.
Cc1nc2c3cnn(-c4ccccc4)c3ncn2n1	54*	1	-5	-8	-2	.
O=C1/C(=C\c2ccc(O)c(O)c2)C(c2ccccc2)=NN1c1ccccc1	88*	0.6	-3	-20	38	-10
Cc1ccc(Cl)cc1NC(=O)COC(=O)C1CCCC1	-10	1	3	-10	-2	.
Cc1cc(C)nc(NN2C(=O)/C(=C/c3ccc(O)cc3)SC2=S)n1	94*	0.6	0	-16	43	.
CN(CC(=O)Nc1ccc2c(c1)CCC2)CC(=O)Nc1ccccc1Br	-11	1	-7	-21	0	39*
C=CCC1C=C(C)CC(CC=C)N1 (centres undefined)	-5	1	13*	-25	-1	-3
CN1CCN(Cc2coc3c(Cl)cc(Cl)cc3c2=O)CC1	.	.	.	.	.	-7
Cc1ccc(C2C=NN(c3ccccc3)C2=O)cc1 (centres undefined)	-8	1.1	10*	-25	-7	.
CC(=O)c1cccc(NC(=O)COc2cc3oc(=O)c(CC(C)O)c(C)c3cc2Cl)c1 (centres undefined)	8	1.1	-5	-17	-6	-9
CCCc1ccc(OCC(=O)Nc2cc(S(=O)(=O)CC)ccc2O)cc1	-6	1.1	10*	-28	-8	.
O=C(O)c1cc2[nH]c3c(c2cc1Cl)CCCC3	.	.	.	.	.	16
O=c1c(O[C@H]2O[C@@H](CO)[C@H](O)[C@@H](O)[C@@H]2O)c(-c2ccc(O)cc2)oc2cc(O)cc(O)c12	.	.	.	.	.	2
O=C(CSc1ncccn1)Nc1cc(Cl)ccc1[N+](=O)[O-]	-2	1	-2	-3	-3	6
CCSc1nnc(NC(=O)CN2C(=O)C3CC=CCC3C2=O)s1 (centres undefined)	-10	1	14*	-21	-3	0
Cc1ccc(NC(=O)CN(C)C(=O)c2ccc(C(F)(F)F)cc2)cc1	-22	1	-5	-25	-4	1
O=C(CNC(=S)N(Cc1ccccc1F)C1CCCCC1)NCCCN1CCOCC1	-36	1.1	13*	-31	-8	9
